Assay results taken from ChEMBL document CHEMBL4513216, “Probing the Open Global Health Chemical Diversity Library for Multistage-Active Starting Points for Next-Generation Antimalarials” (ACS Infect Dis, 2020).

Assay: Toxicity liver stage against HepG2, at 10uM
Assay type: cell-based
Set-up: test concentration 10 uM, cell line HepG2-A16-CD81EGFP
Conditions: human, HepG2-A16-CD81EGFP cells; read-out: INHIBITION
Procedure, shortened: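 Uninfected HepG2-A16-CD81EGFP cells, 3 × 10^3 per well, 1536-well, plated on prespotted compound at 10 μM final, parasite-free screening media added to match infected plates; puromycin 10 μM positive, DMSO 0.5% negative; run in parallel with 48 h PbLuc assay at 37 °C, 5% CO2; viability by CellTiter-Glo luminescence, normalized to controls.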

Compound	cytotoxicity at 10 µM [%]
O=C(C1CC1)N1CC[C@H](c2nnc(Cc3c[nH]c4ccccc34)o2)C1	4.09
CC(C)NC(=O)N1CCOC2(CCCNC2)C1 (configuration not stated)	4.76
CCN1CC2(CCCCN2C(=O)C2CCCCC2)CC1=O (configuration not stated)	18.3
CCNC(=O)N1CCC2(CC1)CCn1c(-c3cccc(OC)c3)cnc12	2.81
CCOC(=O)N1CCN(C(=O)c2sc(-c3ccc(F)cc3)nc2C)CC1	10.7
Cc1cccc(C(=O)N2C[C@@H]3OCCN(C(C)C)[C@@H]3C2)n1	-9.2
O=C(Cn1ccc(C(=O)O)n1)Nc1c(Cl)cccc1Cl	7.07
Cc1cc(N(C)C)nc(C2(C)CCCN2CC(N)=O)n1 (configuration not stated)	-2.8
Cc1ccc(-c2nnc(C3CCCN3S(=O)(=O)c3cnn(C)c3C)o2)s1 (configuration not stated)	5.35
NC(=O)C1(c2cnccn2)CCCN1Cc1ccccn1 (configuration not stated)	-6.36
COc1ccc(C)cc1CC(=O)N1CC[C@@]2(CCCO2)[C@@H](O)C1	-1.47
Cc1cccc(Nc2cc(C)nc(C3CCCCN3CC(N)=O)n2)n1 (configuration not stated)	-4.03
COCC(=O)N1CCCC1c1cc(N2CCN(C(C)=O)CC2)cc(C)n1 (configuration not stated)	-9.41
COc1cccc(C(=O)N2CCCC2c2ncc3c(n2)CCN(C)C3)c1 (configuration not stated)	-9.41
CC(=O)NC[C@]1(O)CCN(C(=O)c2ccc(F)c(Cl)c2)C[C@H]1O	1.47
COCC(=O)NC(c1ccccc1)c1ccc2c(c1)CCCO2 (configuration not stated)	-1.83
CN(Cc1nnc2ccccn12)C(=O)NC1CCCCC1	-5.97
COc1ccccc1CC1CCCN(C(=O)c2n[nH]c3c2CCC3)C1 (configuration not stated)	13.3
Cc1cc(C2CCCN2Cc2nnc(-c3ccco3)o2)on1 (configuration not stated)	8.92
NC(=O)c1ccc(CNC(=O)NCc2cc[nH]n2)cc1	12.3
CNC(=O)c1c(C)cccc1NCC(=O)Nc1cc(C)nn1C	-0.503

Compound	cytotoxicity at 10 µM [%]
CC(Cc1cccc(F)c1)C(=O)NS(=O)(=O)c1cnn(C)c1 (configuration not stated)	2.11
CCNc1cc2c(nn1)CCN(C(=O)C1Cc3ccccc3O1)C2 (configuration not stated)	-9.32
Cc1nc(-c2cnn(C)c2)sc1C(=O)NCc1ccc(C)n1C	9.25
CC1CN(C(=O)NCc2cccc(C#N)c2)CCN1CC(F)(F)F (configuration not stated)	-6.68
CN(C)c1nccc(NC(=O)c2ccncc2)n1	-4.33
COC1CCN(C(=O)Cn2nc(C)cc2C)CC1	3.81
CC(CC(=O)N1CCCN(Cc2nccn2C)CC1)n1cccc1 (configuration not stated)	-12.5
N#Cc1cccnc1N1CCC(OCc2ccccc2)CC1	-7.43
CNC(=O)CN1CCOC(c2ccccc2C(F)(F)F)C1 (configuration not stated)	0.71
O=C(NCC1(N2CCOCC2)CCSC1)Nc1ccncc1 (configuration not stated)	12.5
O=S(=O)(NCC1COc2ccccc2C1)N1CCOCC1 (configuration not stated)	-1.5
COCCNC(=O)Nc1cccc(COCCOC(C)C)c1	6.13
O=C(NC1CCC(C(=O)N2CCSCC2)CC1)N1CCOCC1 (configuration not stated)	13.1
CCc1nccn1C1CCCN(C(=O)c2cc[nH]n2)C1 (configuration not stated)	4.54
Cc1cc(C)n(CC2CN(Cc3cccnc3)CCO2)n1 (configuration not stated)	-3.08
Cc1cc(C)n(C2CCCN(C(=O)c3ccc(F)c(F)c3)C2)n1 (configuration not stated)	-4.91
CC(C)CC(CCO)CNC(=O)N1CCCC1(C)C (configuration not stated)	-12.7
COc1cc(F)ccc1N1CCN(Cc2nc(C)c(C)o2)CC1	10.7
CN(C(=O)COC1CCCCC1)C1CCN(CC2CCOC2)CC1 (configuration not stated)	0.33
Cc1c(C(=O)NC2(C#N)CCSC2)cnn1-c1ccccc1Cl (configuration not stated)	-2.06
CNC(=O)c1cccc(CNC(C)c2cc(Cl)ccc2OC)c1 (configuration not stated)	10.3

Compound	cytotoxicity at 10 µM [%]
CCc1n[nH]c(=O)c(C(=O)N2CCSC(C)(C)C2)c1CC	18.6
COC(C)(C)CNC(=O)c1cn(-c2cccc(Cl)c2F)nn1	8.83
CC(C)N(C)C(=O)c1ccc(Cl)c(NC(=O)C2CCC2)c1	-2.74
CCCNC(=O)C(C)Nc1ccc(COCC)cc1 (configuration not stated)	2.37
Cc1ncc(CN(C)C(=O)c2ccc3c(c2O)OC(C)(C)C3)s1	6.93
COCCNC(=O)C(C)S(=O)(=O)c1ccc(OC)cc1 (configuration not stated)	4.4
Cc1cccc(S(=O)(=O)NCC(C)(C)CC(C)O)c1C#N (configuration not stated)	-1.37
CC(=O)N1CCN(CC=C(C)C)CC1	3.95
CCCN(C)S(=O)(=O)NC(=O)c1ccc(CC)o1	20.5
CN(CCc1ccc2c(c1)CCO2)C1CCS(=O)(=O)CC1	-7.94
CC(NCCCC#N)c1ccc(S(C)(=O)=O)c(F)c1 (configuration not stated)	6.96
CSC(C)(C)CNC(=O)NC1CCN(C)CC1	18.9
O=C(c1cccnc1-n1cccn1)N1CCN(CC2CC2)CC1	-4.71
CC(C)NC(=O)NCCCc1cc(N)n(-c2ccccc2)n1	-6.78
COc1ccc(CS(=O)(=O)CC(=O)NCC2CC2)cc1F	-0.265
CCS(=O)(=O)NC[C@]12COC[C@H]1CN(Cc1cc(C)on1)C2	2.34
COC(=O)c1ccc2c(-c3ccnc(N[C@@H](C)CO)n3)c[nH]c2c1	-5.94
CN(c1nccc(-c2cnc3sccn3c2=O)n1)C1CCCCC1	-8.44
CCCOc1ccc(C(=O)N2CCN3CCNC(=O)C3C2)cc1Cl (configuration not stated)	-1.65
Cc1[nH]c2ccc(CNC3CCN(Cc4ccccn4)CC3)cc2c1C	3.97
Cc1cnc(NC(=O)c2cccc(CN(C)Cc3ncccc3C)c2)s1	14.2

Compound	cytotoxicity at 10 µM [%]
CCN1CCC(CC(=O)N2CCn3cccc3C2c2cccnc2)CC1 (configuration not stated)	-8.87
CN(C)c1ccc(CN2CCN(c3ccc(C#N)cc3)C(=O)C2)cn1	-28.2
O=S1(=O)CCC(n2cc(C3=CCN(CCN4CCCCC4)CC3)cn2)C1 (configuration not stated)	-8.29
CCc1nc(C)sc1CN(Cc1ccncc1)C1CCN(C)CC1	6.4
CC(C)C(O)C1CCN(c2ccnc(C(=O)NCc3ccco3)c2)CC1 (configuration not stated)	-0.598
CCC[C@@H]1CN(C(=O)c2cc(-c3cccs3)n(C)n2)C[C@H]1NS(C)(=O)=O	-1.63
CC(C)(C)C(=O)N[C@H]1CC[C@H](Nc2nccc(-c3ccncc3)n2)C1	5.05
CCS(=O)(=O)N1CCC(c2nnc(CN3CCOCC3)n2C)CC1	17
CN1C(=O)CC(C(=O)O)C12CCN(Cc1ccc(F)cc1Cl)CC2 (configuration not stated)	-4.88
Cn1ncc2c(N3CCN(C(N)=O)CC3)nc(C3CCCC3)nc21	18.2
CS(=O)(=O)c1ccc(C(=O)N2CCCC(n3cccn3)C2)cc1 (configuration not stated)	-6.98
COc1cccc(C(=O)N(C)Cc2ncc(C)c(OC)c2C)c1OC	-7.02
Cc1nccc(-c2cccc(NCC(=O)N3CCCCCCC3)c2)n1	-0.513
Cc1csc(N2CCN(C(=O)Cc3ccsc3)CC2)n1	2.68
Cc1nn(C)c(N(C)C)c1CNC(C)Cc1c(F)cccc1F (configuration not stated)	-1.03
c1nn(C2CCCCC2)cc1-c1cncn1CCCN1CCCCC1	2.37
Cc1ccc(CN2CCC3(CC2)C(=O)N(CCO)CCN3C)o1	-1.63
Cc1ccc(CN2CC[C@H]3CO[C@H](CN(C)Cc4ccco4)[C@H]3C2)s1	4.74
c1cnc(N2CCCn3nnc(COCC4CC4)c3C2)nc1	-4.97
